Test results from ChEMBL document CHEMBL2346560, “Structure and function of a potent lipopolysaccharide-binding antimicrobial and anti-inflammatory peptide” (J Med Chem, 2013).
≈ marks a conversion by molar mass, not a printed value. Calls of active or inactive are those of the source. The calls are words filed in the database; no cut-off is given here. Bridge positions count the residues as written; N and C are the ends. Peptide text beside a SMILES is read from it.

Experiments:
Pseudomonas aeruginosa [1] = assay: Antibacterial activity against Pseudomonas aeruginosa ATCC 27853 treated with CaCl2 after 16 hrs by broth dilution method; type: functional; settings: ATCC 27853, 16 h
Method in brief: (§1)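 Salt sensitivity of the MIC. Peptide was tested in water, NaCl, CaCl2, MgCl2 or PBS (Na2HPO4-NaH2PO4, pH 7.4), with every salt at 150 mM. Values are means of three independent experiments, each run in duplicate.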

RAW264.7 [2] = assay: Antiinflammatory activity in mouse RAW264.7 cells assessed as inhibition of LPS-induced MCP1 production at 20 ug/mL after 24 hrs by ELISA relative to control; type: functional; settings: RAW264.7, 24 h
Method in brief: (§2)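 RAW 264.7 cells (2 × 10^5) were plated and allowed to adhere. They were given peptide (2.5, 5, 10, 20 µg/mL) with or without LPS (E. coli 055:B5, 20 ng/mL) for 24 h. Supernatant TNF-α, IL-6 and MCP-1 were measured by ELISA at A450. Controls were LPS alone and untreated cells. Mean ± SEM of three separate experiments.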

Pseudomonas aeruginosa [3] = assay: Antibacterial activity against Pseudomonas aeruginosa ATCC 27853 treated with NaCl after 16 hrs by broth dilution method; type: functional; settings: ATCC 27853, 16 h; method in brief: as §1
Staphylococcus aureus [4] = assay: Antibacterial activity against ampicillin, benzylpencillin-resistant Staphylococcus aureus 08A875 after 16 hrs by broth dilution method; type: functional; settings: 08A875, 16 h
Method in brief: (§3)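 MIC read-out, reported in µg/mL with µM equivalents. Each value is the mean of three independent experiments, each run in duplicate.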

RAW264.7 [5] = assay: Cytotoxicity against mouse RAW264.7 cells at >25 ug/mL after 24 hrs by MTT assay; type: cell-based; settings: raw264.7, 24 h
Bacillus subtilis = assay: Antibacterial activity against Bacillus subtilis 6633 treated with water after 16 hrs by broth dilution method; type: functional; settings: Bacillus subtilis, 6633, 16 h; method in brief: as §1
RAW264.7 [6] = assay: Antiinflammatory activity in mouse RAW264.7 cells assessed as inhibition of LPS-induced JNK2 expression preincubated for 1 hr prior to LPS-challenge measured after 3 hrs by Western blotting analysis; type: functional, cell-based
Method in brief: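 RAW 264.7 cells (1 × 10^6/well) were serum-starved in RPMI-1640 for 16 h. They were pretreated with peptide (0, 5, 10, 20 µg/mL) for 1 h, then given LPS (E. coli 055:B5, 0 or 100 ng/mL) for 3 h. Cells were washed in ice-cold PBS, and cytoplasmic or nuclear fractions were blotted for TLR4, JNK, NF-κB p65 and β-actin. Control was LPS alone.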

RAW264.7 [7] = assay: Antiinflammatory activity in mouse RAW264.7 cells assessed as inhibition of LPS-induced TNF alpha production at 20 ug/mL after 24 hrs by ELISA relative to control; type: functional; settings: RAW264.7, 24 h; method in brief: as §2
Staphylococcus aureus [8] = assay: Antibacterial activity against Staphylococcus aureus ATCC 2592 treated with water after 16 hrs by broth dilution method; type: functional; settings: ATCC 2592, 16 h; method in brief: as §1
Escherichia coli [9] = assay: Antibacterial activity against Escherichia coli ATCC 25922 treated with water after 16 hrs by broth dilution method; type: functional; settings: ATCC 25922, 16 h; method in brief: as §1
Escherichia coli [10] = assay: Antibacterial activity against Escherichia coli 08A852 assessed as cell swelling after 30 mins by scanning electron microscopic analysis; type: functional, organism-based
Method in brief: (§4)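 E. coli (about 2 × 10^7 CFU/mL) was exposed to peptide at 1 × MIC, 37 °C, 30 min, beside an untreated control. Cells were pelleted, fixed in 2.5% buffered glutaraldehyde (4 °C, 2 h), post-fixed in 1% osmium tetroxide (2 h), dehydrated through graded ethanol, frozen in tert-butyl alcohol and vacuum-dried, then imaged by SEM.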

RAW264.7 [11] = assay: Cytotoxicity against mouse RAW264.7 cells at 50 ug/mL after 24 hrs by MTT assay relative to control; type: cell-based; settings: raw264.7, 24 h
RAW264.7 [12] = assay: Antiinflammatory activity in mouse RAW264.7 cells assessed as inhibition of LPS-induced NO production at 20 ug/mL after 24 hrs by spectrophotometric analysis relative to control; type: functional; settings: RAW264.7, 24 h
Method in brief: (§5)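 RAW 264.7 cells (1 × 10^7) in RPMI-1640 with 10% FBS and penicillin/streptomycin were treated with peptide (2.5, 5, 10, 20 µg/mL) with or without LPS (E. coli 055:B5, 100 ng/mL) for 24 h. Medium nitrite was measured with Griess reagent at A540 against a NaNO2 standard curve. Control was LPS alone. Mean ± SEM of three separate experiments.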

Escherichia coli [13] = assay: Bactericidal activity against Escherichia coli ATCC 25922 at 10 times MIC after 60 mins by colony counting assay (reference value: 296 CFU); type: functional
Pseudomonas aeruginosa [14] = assay: Antibacterial activity against Pseudomonas aeruginosa ATCC 27853 after 16 hrs by broth dilution method; type: functional; settings: ATCC 27853, 16 h
Method in brief: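 MIC determined by an earlier in-house method. Values are means of three independent experiments, each run in duplicate.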

Staphylococcus aureus [15] = assay: Antibacterial activity against Staphylococcus aureus ATCC 2592 treated with PBS after 16 hrs by broth dilution method; type: functional; settings: ATCC 2592, 16 h; method in brief: as §1
RAW264.7 [16] = assay: Antiinflammatory activity in mouse RAW264.7 cells assessed as inhibition of LPS-induced TNF alpha production after 24 hrs by ELISA; type: functional, cell-based; method in brief: as §2
Escherichia coli [17] = assay: Bactericidal activity against Escherichia coli ATCC 25922 at MIC after 120 mins by colony counting assay (reference value: 1868.3 CFU); type: functional
RAW264.7 [18] = assay: Cytotoxicity against mouse RAW264.7 cells at 200 ug/mL after 24 hrs by MTT assay relative to control; type: cell-based; settings: raw264.7, 24 h
RAW264.7 [19] = assay: Antiinflammatory activity in mouse RAW264.7 cells assessed as inhibition of LPS-induced NO production at 2.5 ug/mL after 24 hrs by spectrophotometric analysis relative to control; type: functional; settings: RAW264.7, 24 h; method in brief: as §5
Staphylococcus aureus [20] = assay: Antibacterial activity against ampicillin, benzylpencillin-resistant Staphylococcus aureus 08A865 after 16 hrs by broth dilution method; type: functional; settings: 08A865, 16 h; method in brief: as §3
RAW264.7 [21] = assay: Antiinflammatory activity in mouse RAW264.7 cells assessed as inhibition of LPS-induced IL6 production after 24 hrs by ELISA; type: functional, cell-based; method in brief: as §2
RAW264.7 [22] = assay: Antiinflammatory activity in mouse RAW264.7 cells assessed as inhibition of LPS-induced NO production at 5 ug/mL after 24 hrs by spectrophotometric analysis relative to control; type: functional; settings: RAW264.7, 24 h; method in brief: as §5
Escherichia coli [23] = assay: Bactericidal activity against Escherichia coli ATCC 25922 at 10 times MIC after 120 mins by colony counting assay (reference value: 1868.3 CFU); type: functional
Escherichia coli [24] = assay: Antibacterial activity against Escherichia coli ATCC 25922 treated with NaCl after 16 hrs by broth dilution method; type: functional; settings: ATCC 25922, 16 h; method in brief: as §1
Escherichia coli [25] = assay: Antibacterial activity against Escherichia coli ATCC 25922 assessed as plasma membrane rupture after 30 mins by scanning electron microscopic analysis; type: functional, organism-based; method in brief: as §4
Candida albicans = assay: Antifungal activity against Candida albicans ATCC 2002 treated with NaCl after 16 hrs by broth dilution method; type: functional; settings: ATCC 2002, 16 h; method in brief: as §1
Staphylococcus aureus [26] = assay: Antibacterial activity against Staphylococcus aureus ATCC 2592 treated with MgCl2 after 16 hrs by broth dilution method; type: functional; settings: ATCC 2592, 16 h; method in brief: as §1
Escherichia coli [27] = assay: Antibacterial activity against Escherichia coli ATCC 25922 assessed as cell swelling after 30 mins by scanning electron microscopic analysis; type: functional, organism-based; method in brief: as §4

Question: What does the source list for CC[C@H](C)[C@H](NC(=O)[C@H](Cc1cnc[nH]1)NC(=O)[C@H](CO)NC(=O)[C@@H](NC(=O)[C@@H](NC(=O)[C@@H](NC(=O)[C@@H](NC(=O)[C@H](CCCNC(=N)N)NC(=O)[C@H](CC(C)C)NC(=O)[C@H](CCCCN)NC(=O)[C@H](CCC(=O)O)NC(=O)[C@H](CCCCN)NC(=O)[C@H](CC(C)C)NC(=O)[C@H](CCCCN)NC(=O)[C@@H]1CSSC[C@H](NC(=O)[C@H](CCCCN)NC(=O)[C@@H](N)CCCNC(=N)N)C(=O)N[C@@H](CC(N)=O)C(=O)N[C@@H](Cc2ccccc2)C(=O)N[C@@H](CC(C)C)C(=O)N1)[C@@H](C)O)C(C)C)[C@@H](C)CC)[C@@H](C)O)C(=O)N[C@@H](CC(=O)O)C(=O)N[C@@H](CCCCN)C(=O)N[C@H](C(=O)N[C@@H](CC(C)C)C(=O)N[C@@H](CCCNC(=N)N)C(=O)N1CCC[C@H]1C(=O)N[C@@H](CCC(N)=O)C(=O)NCC(=O)O)C(C)C (H-RKCNFLCKLKEKLRTVITSHIDKVLRPQG-OH; disulfide 3-7)?
Answer: MIC (Pseudomonas aeruginosa [1]): 18.8 mg/L (≈ 5.48 µM); inhibition at 20 µg/mL (RAW264.7 [2]): 68%; MIC (Pseudomonas aeruginosa [3]): 9.38 mg/L (≈ 2.74 µM); MIC (Staphylococcus aureus [4]): 5.48 µM (≈ 18.8 µg/mL); Activity (RAW264.7 [5]): Toxic; MIC (Bacillus subtilis): > 100 mg/L; inhibition (RAW264.7 [6]): Dose-dependent effect; inhibition at 20 µg/mL (RAW264.7 [7]): 60%; MIC (Staphylococcus aureus [8]): 9.38 mg/L (≈ 2.74 µM); MIC (Escherichia coli [9]): 4.69 mg/L (≈ 1.37 µM); Activity (Escherichia coli [10]): Active; Activity (RAW264.7 [11]): 2.7%; inhibition at 20 µg/mL (RAW264.7 [12]): 70%; CFU (Escherichia coli [13]): 0; MIC (Pseudomonas aeruginosa [14]): 5.48 µM (≈ 18.8 µg/mL); MIC (Staphylococcus aureus [15]): 4.69 mg/L (≈ 1.37 µM); inhibition (RAW264.7 [16]): Dose-dependent effect; CFU (Escherichia coli [17]): 0; Activity (RAW264.7 [18]): 5.1%; inhibition at 2.5 µg/mL (RAW264.7 [19]): 17%; MIC (Staphylococcus aureus [20]): 2.74 µM (≈ 9.38 µg/mL); inhibition (RAW264.7 [21]): Dose-dependent effect; inhibition at 5 µg/mL (RAW264.7 [22]): 30%; CFU (Escherichia coli [23]): 0; MIC (Escherichia coli [24]): 2.35 mg/L (≈ 0.686 µM); Activity (Escherichia coli [25]): Active; MIC (Candida albicans): 2.35 mg/L (≈ 0.686 µM); MIC (Staphylococcus aureus [26]): 9.38 mg/L (≈ 2.74 µM); Activity (Escherichia coli [27]): Active
